Source: ChEMBL document CHEMBL3352369, “Design, synthesis and biological evaluation of novel 1-hydroxyl-3-aminoalkoxy xanthone derivatives as potent anticancer agents” (Eur J Med Chem, 2014)
pIC50: −log10 of the molar value. Active and inactive are the calls of the source. No cut-off for these calls is given here.

Assays:
Type in all cases: functional, cell-based
A549 = test: Antiproliferative activity against human A549 cells assessed as inhibition of cell viability after 48 hrs by MTT assay; settings: A549, 48 h
Outline: (§1)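 A549, BEL-7402 and CNE lines from SIBS (Shanghai), grown as monolayer in RPMI 1640 with 10% FBS. 5000 cells/well in 96-well plates, graded concentrations for 48 h. MTT incubation 4 h at 37 C, DMSO solubilisation, A490 read. IC50 derived from survival relative to untreated control; 5-fluorouracil reference.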

MGC-803 [1] = test: Antiproliferative activity against human MGC803 cells assessed as inhibition of cell viability after 48 hrs by MTT assay; settings: MGC-803, 48 h
Outline: (§2)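 MGC-803 cells from SIBS (Shanghai), monolayer in RPMI 1640 with 10% FBS. 5000 cells/well in 96-well plates, exposed to compound for 24, 48 or 72 h. MTT added for a further 4 h at 37 C, formazan dissolved in DMSO, absorbance read at 490 nm. Survival rate = sample/control absorbance × 100%. n = 5, three independent experiments, two-tailed t-test.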

CNE = test: Antiproliferative activity against human CNE cells assessed as inhibition of cell viability after 48 hrs by MTT assay; outline: as §1
[2] = Antiproliferative activity against human Bel7402 cells assessed as inhibition of cell viability after 48 hrs by MTT assay; settings: Bel-7402, 48 h; outline: as §1
MGC-803 [3] = test: Anticancer activity against human MGC803 cells assessed as inhibition of cell viability at 0.01 to 100 uM by MTT assay; settings: TDE = time-dependent effect; outline: as §2
MGC-803 [4] = test: Induction of apoptosis in human MGC803 cells assessed as change in mitochondrial membrane potential by Rhodamine 123 assay
Outline: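 Mitochondrial membrane potential measured with the cationic dye rhodamine 123 in treated MGC-803 cells at 10, 50 and 100 μM. Cellular fluorescence intensity normalised to baseline values of untreated control as a semiquantitative index.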

MGC-803 [5] = test: Anticancer activity against human MGC803 cells assessed as colony formation at > 1 uM after 24 hrs
Outline: (§3)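 Clonogenic assay: MGC-803 seeded at 200 cells/well in 6-well plates and treated for 24 h. Then kept 10 d at 37 C in humidified CO2. Colonies of >50 cells counted; survival expressed as percent of untreated control (100%). n = 3, three independent experiments.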

MGC-803 [6] = test: Induction of apoptosis in human MGC803 cells assessed as nuclear condensation after 24 hrs
MGC-803 [7] = test: Anticancer activity against human MGC803 cells assessed as cell shrinkage and deformation at 100 uM after 72 hrs by inverted phase contrast microscopy assay
MGC-803 [8] = test: Antiproliferative activity against human MGC803 cells assessed as inhibition of cell viability after 72 hrs by MTT assay; settings: MGC-803, 72 h; outline: as §2
MGC-803 [9] = test: Antiproliferative activity against human MGC803 cells assessed as inhibition of cell viability after 24 hrs by MTT assay; settings: MGC-803, 24 h; outline: as §2
MGC-803 [10] = test: Induction of apoptosis in human MGC803 cells assessed as koss of Ca2+ homeostasis after 24 hrs by fluorescence microscopy
MGC-803 [11] = test: Anticancer activity against human MGC803 cells assessed as inhibition of cell viability after 24 to 72 hrs by MTT assay; outline: as §2
MGC-803 [12] = test: Anticancer activity against human MGC803 cells assessed as colony formation after 24 hrs; outline: as §3

C[N+]1(CCCCOc2cc(O)c3c(=O)c4ccccc4oc3c2)CCCCC1
pIC50 (A549): 4.72 | pIC50 (MGC-803 [1]): 5.29 | pIC50 (CNE): 4.58 | pIC50 [2]: < 4.00

O=c1c2ccccc2oc2cc(OCCCCN3CCOCC3)cc(O)c12
pIC50 (A549): < 4.00 | pIC50 (MGC-803 [1]): < 4.00 | pIC50 (CNE): < 4.00 | pIC50 [2]: < 4.00

C[N+]1(CCOc2cc(O)c3c(=O)c4ccccc4oc3c2)CCCC1
pIC50 (A549): < 4.00 | pIC50 (MGC-803 [1]): 4.08 | pIC50 (CNE): 4.18 | pIC50 [2]: < 4.00

O=c1c2ccccc2oc2cc(OCCCCCBr)cc(O)c12
pIC50 (A549): < 4.00 | pIC50 (MGC-803 [1]): 4.61 | pIC50 (CNE): < 4.00 | pIC50 [2]: 4.11

O=c1c2ccccc2oc2cc(OCCN3CCCC3)cc(O)c12
pIC50 (A549): 4.89 | pIC50 (MGC-803 [1]): 5.25 | pIC50 (CNE): 4.95 | pIC50 [2]: 4.84

C[N+]1(CCCCOc2cc(O)c3c(=O)c4ccccc4oc3c2)CCCC1
pIC50 (A549): 4.71 | pIC50 (MGC-803 [1]): 5.09 | pIC50 (CNE): < 4.00 | pIC50 [2]: < 4.00

CC[N+](C)(CC)CCCCOc1cc(O)c2c(=O)c3ccccc3oc2c1
pIC50 (A549): 4.89 | pIC50 (MGC-803 [1]): 5.34 | pIC50 (CNE): < 4.00 | pIC50 [2]: < 4.00

O=c1c2ccccc2oc2cc(OCCCCN3CCCC3)cc(O)c12
pIC50 (A549): 4.73 | pIC50 (MGC-803 [1]): 5.35 | pIC50 (CNE): 5.22 | pIC50 [2]: 4.68

O=c1c2ccccc2oc2cc(OCCCBr)cc(O)c12
pIC50 (A549): < 4.00 | pIC50 (MGC-803 [1]): 4.54 | pIC50 (CNE): < 4.00 | pIC50 [2]: < 4.00

O=c1c2ccccc2oc2cc(OCCBr)cc(O)c12
pIC50 (A549): < 4.00 | pIC50 (MGC-803 [1]): 4.67 | pIC50 (CNE): < 4.00 | pIC50 [2]: < 4.00

C[N+]1(CCCOc2cc(O)c3c(=O)c4ccccc4oc3c2)CCCC1
pIC50 (A549): < 4.00 | pIC50 (MGC-803 [1]): 5.02 | pIC50 (CNE): < 4.00 | pIC50 [2]: < 4.00

C[N+](C)(C)CCCCOc1cc(O)c2c(=O)c3ccccc3oc2c1
pIC50 (A549): 4.08 | pIC50 (MGC-803 [1]): 4.42 | pIC50 (CNE): 4.41 | pIC50 [2]: < 4.00

O=c1c2ccccc2oc2cc(OCCCCN3CCCCC3)cc(O)c12
pIC50 (A549): 4.05 | pIC50 (MGC-803 [1]): 4.55 | pIC50 (CNE): 4.79 | pIC50 [2]: 4.26

CCN(CC)CCCCOc1cc(O)c2c(=O)c3ccccc3oc2c1
inhibition (MGC-803 [3]): tde | Activity (MGC-803 [4]): Dose-dependent effect | inhibition (MGC-803 [5]): Active | pIC50 (A549): 5.12 | pIC50 (MGC-803 [1]): 5.45 | inhibition (MGC-803 [6]): Dose-dependent effect | inhibition (MGC-803 [7]): Active | pIC50 (CNE): 5.44 | pIC50 (MGC-803 [8]): 5.74 | pIC50 (MGC-803 [9]): 4.92 | Activity (MGC-803 [10]): Dose-dependent effect | pIC50 [2]: 4.70 | inhibition (MGC-803 [11]): Dose-dependent effect | inhibition (MGC-803 [12]): Dose-dependent effect

C[N+]1(CCCCCOc2cc(O)c3c(=O)c4ccccc4oc3c2)CCCC1
pIC50 (A549): 4.97 | pIC50 (MGC-803 [1]): 4.90 | pIC50 (CNE): 5.41 | pIC50 [2]: < 4.00

C[N+]1(CCCCCCOc2cc(O)c3c(=O)c4ccccc4oc3c2)CCCC1
pIC50 (A549): 5.00 | pIC50 (MGC-803 [1]): 4.83 | pIC50 (CNE): 5.32 | pIC50 [2]: 4.62

O=c1c2ccccc2oc2cc(OCCCCBr)cc(O)c12
pIC50 (A549): < 4.00 | pIC50 (MGC-803 [1]): 4.64 | pIC50 (CNE): 4.07 | pIC50 [2]: 4.17

O=c1c2ccccc2oc2cc(OCCCN3CCCC3)cc(O)c12
pIC50 (A549): 4.93 | pIC50 (MGC-803 [1]): 5.18 | pIC50 (CNE): 5.20 | pIC50 [2]: 4.89

O=c1c2ccccc2oc2cc(OCCCCCCBr)cc(O)c12
pIC50 (A549): < 4.00 | pIC50 (MGC-803 [1]): < 4.00 | pIC50 (CNE): < 4.00 | pIC50 [2]: < 4.00

C[N+]1(CCCCOc2cc(O)c3c(=O)c4ccccc4oc3c2)CCOCC1
pIC50 (A549): < 4.00 | pIC50 (MGC-803 [1]): 4.75 | pIC50 (CNE): 4.03 | pIC50 [2]: < 4.00

O=c1c2ccccc2oc2cc(OCCCCCN3CCCC3)cc(O)c12
pIC50 (A549): 5.22 | pIC50 (MGC-803 [1]): 5.42 | pIC50 (CNE): 4.92 | pIC50 [2]: 4.74

CN(C)CCCCOc1cc(O)c2c(=O)c3ccccc3oc2c1
pIC50 (A549): 5.05 | pIC50 (MGC-803 [1]): 5.22 | pIC50 (CNE): 5.42 | pIC50 [2]: 4.69

O=c1c2ccccc2oc2cc(OCCCCCCN3CCCC3)cc(O)c12
pIC50 (A549): 5.05 | pIC50 (MGC-803 [1]): 5.27 | pIC50 (CNE): 5.91 | pIC50 [2]: 4.75

O=c1[nH]cc(F)c(=O)[nH]1 [FLUOROURACIL]
pIC50 (A549): 5.12 | pIC50 (MGC-803 [1]): 5.11 | pIC50 (CNE): 4.82 | pIC50 [2]: 4.70
